According to ChEMBL document CHEMBL4513216, “Probing the Open Global Health Chemical Diversity Library for Multistage-Active Starting Points for Next-Generation Antimalarials” (ACS Infect Dis, 2020):

Assay: Toxicity liver stage against HepG2, at 10uM
Type: cell-based
Parameters: test concentration 10 uM, cell line HepG2-A16-CD81EGFP
Details: human, HepG2-A16-CD81EGFP cells; read-out: INHIBITION
In short: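 Uninfected HepG2-A16-CD81EGFP cells, 3 × 10^3 per well, 1536-well, plated on prespotted compound at 10 μM final, parasite-free screening media added to match infected plates; puromycin 10 μM positive, DMSO 0.5% negative; run in parallel with 48 h PbLuc assay at 37 °C, 5% CO2; viability by CellTiter-Glo luminescence, normalized to controls.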

SMILES	cytotoxicity at 10 µM [%]
CS(=O)(=O)N1CCc2ccc(=O)n(CC3CC3)c2CC1	7.25
O=C(c1ccc2[nH]ccc2c1)N1Cc2nc(CN3CCCC3)oc2C1	6.98
Cc1noc(C)c1CN1CC2(CCN(C(=O)c3ccoc3C)C2)CC1=O (configuration not stated)	7.78
c1cc(N2CCC3(COCc4cnc(NCC5CC5)nc43)C2)ncn1 (configuration not stated)	6.27
Cn1cccc1C(=O)N1C[C@@H]2COC[C@]2(CNS(C)(=O)=O)C1	4.38
CN(Cc1cn2c(n1)CN(C(=O)N(C)C)CC2)Cc1ccco1	4.44
CCn1nc(C)cc1NC(=O)CCn1nc(C)c(Br)c1C	10.8
O=C(O)CCn1nc(C(F)(F)F)c(Cl)c1C1CC1	8.63
Cc1ccc(Cn2nc(C)c3c(C(=O)O)c(Cl)c(C4CC4)nc32)cc1	6.75
O=C(NCCCO)c1nnsc1-c1ccc(Cl)cc1	4.62
CCOCCCNC(=O)c1cc(C(C)C)nc(N2CCCCCC2)n1	8.53
Nc1ncc(-c2ccc(Cl)cc2)c(C2CCCNC2)n1 (configuration not stated)	-7.64
O=C(N[C@@H]1CCC[C@@H](N2CCCC2)[C@@H]1O)c1cnn2cccnc12	10.6
Cc1cnc(C(=O)N2Cc3cc(Cl)ccc3OC3(CCOCC3)C2)cn1	-37.9
CN(C)c1cncc(C2CCN(CC(N)=O)CC2)n1	3.07
Cc1ncc(CN2CCc3c(nc(-c4ccccn4)[nH]c3=O)C2)n1C	-30.1
Cc1nc(COc2nc(C(C)C)no2)cs1	11.5
NC(=O)CN1CCC(NC(=O)COCCOc2ccccc2)CC1	-9.46
COc1ccc(C2CCCN2c2cnccn2)c(OC)c1 (configuration not stated)	3.72
Cc1noc(C)c1C(C)NC(=O)N1CCN(c2cccs2)CC1 (configuration not stated)	6.43
CCNC(=O)NC(c1ccc(C)cc1)c1cccc(S(C)(=O)=O)c1 (configuration not stated)	-5.82

SMILES	cytotoxicity at 10 µM [%]
CCOc1cccc(CNc2cncc(-n3cccn3)n2)c1	-0.363
CN(C(=O)c1ccc(Cl)cn1)c1ccccc1S(C)(=O)=O	-7.17
C=C(C)CNC1CCCN(Cc2noc(C3CC3)n2)C1 (configuration not stated)	-4.56
OCCN1CCN(Cc2cc3c(cc2Br)OCCO3)CC1	7.59
CCN(C)S(=O)(=O)NCC(C)(O)c1ccsc1 (configuration not stated)	1.83
CC(=O)N1CCN(CCNS(=O)(=O)c2c(F)cccc2F)CC1	-1.14
CCc1nc(CNC2CCCc3c2cnn3CC)cs1 (configuration not stated)	5.12
Cn1ncc2c(=O)[nH]c(CN3CCCc4cc(F)ccc43)nc21	-8.23
COCC(=O)Nc1ccc(Sc2nncn2C)c(Cl)c1	-5.48
CCc1nc(C2CCCN(c3ncc(Br)cn3)C2)no1 (configuration not stated)	1.47
COCCn1cc(NCc2c[nH]nc2-c2ccc(OC)cc2)cn1	6.05
Cc1ccc2c(c1)OC1(NC2=O)C(=O)N(C)c2ccccc21 (configuration not stated)	-23.8
Cc1nn(CCO)c(C)c1CNC1CCc2c(Cl)cccc21 (configuration not stated)	-6.34
Cc1cnn(CC2CCCN2CC(=O)N(C)CCC#N)c1 (configuration not stated)	7
CC(C)CCN1Cc2c(C(=O)O)ncn2-c2ccccc2S1(=O)=O	6.72
Cc1ccc(C(=O)N2CC[C@@H]3[C@H]2CCC(=O)N3c2ccccc2)o1	-3.89
CN(C)c1ncnc2c1CCN(S(=O)(=O)c1cccc3nsnc13)C2	4.01
COc1cc(-c2cnnc(NCC3CC3)n2)cc(OC)c1OC	8.11
OCCOCCNCC1(c2ccc(F)cc2)CCOC1 (configuration not stated)	-147
Cc1ccc(CSc2nc(N)cc(NCCC(N)=O)n2)cc1	0.375
c1csc(CCNc2nc(-c3ccncc3)nc3c2CCNCC3)c1	-165

SMILES	cytotoxicity at 10 µM [%]
CN(CCCSc1ccccc1)C(=O)Cn1ncc(N(C)C)cc1=O	0.0227
CC(C)Cc1nc(CN2CC(=O)N(C)c3ccccc3C2=O)no1	-6.7
CC(C)CCN(C)C(=O)c1cc(CN2CCC(O)CC2)on1	1.06
CCC[C@@H]1CN(C(=O)c2ccccc2-c2ccccc2)C[C@H]1N(C)C	2.16
O=C1CCC2(CCCN(CCn3cc(Cl)cn3)C2)CN1C1CCCC1 (configuration not stated)	4.71
CN(C(=O)CCc1cccs1)C1CCCN(C2Cc3ccccc3C2)C1 (configuration not stated)	-4.49
NC(=O)c1cccnc1N1CCN(c2ncnc3c2CCNC3)CC1	-3.03
CN(C)S(=O)(=O)NCc1cccnc1Oc1ccc(F)cc1F	8.49
CCCc1nc(CNC(=O)Cc2cc(C)no2)cs1	-11.5
CCNc1nc(C)c(C(=O)N(C)Cc2noc(C)n2)s1	2.43
Cc1ccc2nc(CNCCCN3CCCC3=O)cc(O)c2c1	-1.14
COCCN(C)CCN1CC2(CCN(C(=O)C3CCOC3)CC2)OC1=O (configuration not stated)	-21.8
CCc1nc(C)c([C@H]2CN(C)C[C@@H]2C(=O)NCCc2cnccn2)[nH]1	-9.52
N#Cc1ccccc1C(=O)N1CCC2(CC(=O)NC2=O)C1 (configuration not stated)	-19.6
CCCNC(=O)c1ccc2c(c1)C(=O)N(CC(C)C)C2=O	-10.2
CC(C)N1CCC(Cc2cnc(-c3cccc(C(=O)O)c3)cn2)C1 (configuration not stated)	-2.27
Cc1ccsc1CN(Cc1nc2c(cnn2C)c(=O)[nH]1)C(C)C	-7.27
Cc1ccsc1CNC1CCCN(Cc2noc(C3CC3)n2)C1 (configuration not stated)	-4.98
CCn1cc(NC(=O)NCC(C)N2CCCC2)cn1 (configuration not stated)	-9.89
CCOc1ncccc1CNC(=O)NC(C)Cn1cccn1 (configuration not stated)	-15.7
O=C(CN1CCN(C(=O)c2sccc2C2CC2)CC1)NC1CC1	-3.75

SMILES	cytotoxicity at 10 µM [%]
Cc1cnn(CC2CCCN2C(=O)Cc2c(C)nc(C)[nH]c2=O)c1 (configuration not stated)	-3.63
O=C(O)c1cc(S(=O)(=O)Nc2ccccc2)cc2c1OCCO2	-9.26
O=C(CCc1cccs1)N1CCCC(n2ccnc2)C1 (configuration not stated)	-1.13
c1cnnc(N2CCCC(NCc3nnc(-c4ccco4)o3)C2)c1 (configuration not stated)	-0.986
COc1ncccc1CNC(=O)c1cccc(C)n1	-1.58
Cc1ccc(Cl)cc1N1CCC(CNC(=O)CCn2ccnc2)C1 (configuration not stated)	-9.7
CC(Cn1ccnc1)NC(=O)N1CCN(Cc2cccnc2)CC1 (configuration not stated)	4.31
Cc1nc(C2CCCN(C(=O)Cn3ccccc3=O)C2)no1 (configuration not stated)	-9.37
O=C(CO)N1CCC(F)(F)C2(CCN(c3ccccc3)C2)C1 (configuration not stated)	13.8
Cc1ccc(N2CC3(COCCN(Cc4cnn(C)c4)C3)OCC2=O)s1 (configuration not stated)	-5.18
CO[C@@H]1CCN(c2ncc(F)cn2)[C@@H]2CN(Cc3cccnc3)C[C@@H]21	11.8
Cn1cc(CN2CCC[C@]3(C[C@H](Oc4ncccc4F)CO3)C2)cn1	9.92
COc1cc(N2C[C@@H]3COC[C@]3(C(=O)NC3CC(F)(F)C3)C2)ncn1	14.7
Cc1cccc(CN2CCc3onc(Cn4cccc4)c3C2)n1	7.81
COc1ccc(CN2C[C@@H](N(C)Cc3ccco3)[C@H]3OCCC[C@H]32)cc1	1.18
CN(C)CC1CN(C(=O)Cc2ccccc2)Cc2nccn2C1 (configuration not stated)	-115
COCCN1CCN(S(=O)(=O)c2ccccc2)Cc2cccnc21	4.77
CN(C)CC1CN(Cc2ccsc2)Cc2nccn2C1 (configuration not stated)	1.72
O=C(NCc1ccccc1)[C@H]1C[C@H]2CN(S(=O)(=O)C3CC3)C[C@@H]1O2	1.59
